Source: ChEMBL document CHEMBL1155297, “Synthesis, antimicrobial and antioxidant activities of substituted pyrazoles, isoxazoles, pyrimidine and thioxopyrimidine derivatives” (2009)

Columns and labels:
Type in all cases: functional
[1] = test system: Fusarium solani; test: Antifungal activity against Fusarium solani NCIM 1330 at 100 ug/disk after 48 hrs by agar disk diffusion method; details: NCIM 1330, 48 h, read-out: IZ
Procedure, shortened: (§1)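 Fungal disc diffusion on nutrient agar plates pre-inoculated with each fungus. 6 mm sterile paper discs carried the compound in DMSO at the stated amount per disc. Plates were held at 37 °C, and inhibition-zone diameter was measured after 48 h. Values are the mean of three independent triplicate readings.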

[2] = Antioxidant activity assessed as nitric oxide production at 100 uM after 120 mins by Griess reagent method
Procedure, shortened: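 Nitric oxide assay with Griess read-out. At intervals, 0.5 ml of incubation solution was mixed with 0.5 ml Griess reagent (1% sulfanilamide, 0.1% N-naphthylethylenediamine dihydrochloride, 2% o-phosphoric acid in water). The control received an equal amount of solvent and was handled identically.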

[3] = test system: Proteus vulgaris; test: Antibacterial activity against Proteus vulgaris NCIM 2027 at 100 ug/disk after 24 hrs by agar disk diffusion method; details: NCIM 2027, 24 h, read-out: IZ
Procedure, shortened: (§2)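 Agar disc diffusion on nutrient agar plates pre-inoculated with each bacterium. Sterile 6 mm filter-paper discs were moistened with compound in DMSO at the stated per-disc amount. Plates were incubated at 37 °C, and the growth-inhibition zone diameter was read after 24 h. Each determination was run in triplicate, and the mean of three independent readings is reported.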

[4] = test system: Curvularia lunata; test: Antifungal activity against Curvularia lunata NCIM 716 at 100 ug/disk after 48 hrs by agar disk diffusion method; details: NCIM 716, 48 h, read-out: IZ; procedure, shortened: as §1
[5] = test system: Aspergillus niger; test: Antifungal activity against Aspergillus niger NCIM 596 at 200 ug/disk after 48 hrs by agar disk diffusion method; details: NCIM 596, 48 h, read-out: IZ; procedure, shortened: as §1
[6] = test system: Fusarium solani; test: Antifungal activity against Fusarium solani NCIM 1330 at 200 ug/disk after 48 hrs by agar disk diffusion method; details: NCIM 1330, 48 h, read-out: IZ; procedure, shortened: as §1
[7] = test system: Proteus vulgaris; test: Antibacterial activity against Proteus vulgaris NCIM 2027 at 200 ug/disk after 24 hrs by agar disk diffusion method; details: NCIM 2027, 24 h, read-out: IZ; procedure, shortened: as §2
[8] = test system: Staphylococcus aureus; test: Antibacterial activity against Staphylococcus aureus NCIM 5021 at 200 ug/disk after 24 hrs by agar disk diffusion method; details: NCIM 5021, 24 h, read-out: IZ; procedure, shortened: as §2
[9] = test system: Bacillus subtilis; test: Antibacterial activity against Bacillus subtilis NCIM 2063 at 200 ug/disk after 24 hrs by agar disk diffusion method; details: NCIM 2063, 24 h, read-out: IZ; procedure, shortened: as §2
[10] = test system: Bacillus subtilis; test: Antibacterial activity against Bacillus subtilis NCIM 2063 at 100 ug/disk after 24 hrs by agar disk diffusion method; details: NCIM 2063, 24 h, read-out: IZ; procedure, shortened: as §2
[11] = test system: Aspergillus niger; test: Antifungal activity against Aspergillus niger NCIM 596 at 100 ug/disk after 48 hrs by agar disk diffusion method; details: NCIM 596, 48 h, read-out: IZ; procedure, shortened: as §1
[12] = test system: Radical scavenging activity; test: Antioxidant activity assessed as DPPH free radical scavenging activity at 100 uM after 20 mins
Procedure, shortened: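 DPPH scavenging: compound solutions were added to DPPH in dioxane/ethanol and kept at ambient temperature for 20 min. Absorbance was read at 517 nm. The test–control difference was expressed as percent DPPH radical scavenging.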

[13] = test system: Curvularia lunata; test: Antifungal activity against Curvularia lunata NCIM 716 at 200 ug/disk after 48 hrs by agar disk diffusion method; details: NCIM 716, 48 h, read-out: IZ; procedure, shortened: as §1
[14] = test system: Klebsiella pneumoniae; test: Antibacterial activity against Klebsiella pneumoniae NCIM 2957 at 100 ug/disk after 24 hrs by agar disk diffusion method; details: NCIM 2957, 24 h, read-out: IZ; procedure, shortened: as §2
[15] = test system: Staphylococcus aureus; test: Antibacterial activity against Staphylococcus aureus NCIM 5021 at 100 ug/disk after 24 hrs by agar disk diffusion method; details: NCIM 5021, 24 h, read-out: IZ; procedure, shortened: as §2
[16] = test system: Klebsiella pneumoniae; test: Antibacterial activity against Klebsiella pneumoniae NCIM 2957 at 200 ug/disk after 24 hrs by agar disk diffusion method; details: NCIM 2957, 24 h, read-out: IZ; procedure, shortened: as §2

SMILES	zone of inhibition at 100 µg/disc [1]	inhibition [2]	zone of inhibition at 100 µg/disc [3]	zone of inhibition at 100 µg/disc [4]	zone of inhibition at 200 µg/disc [5]	zone of inhibition at 200 µg/disc [6]	zone of inhibition at 200 µg/disc [7]	zone of inhibition at 200 µg/disc [8]	zone of inhibition at 200 µg/disc [9]	zone of inhibition at 100 µg/disc [10]	zone of inhibition at 100 µg/disc [11]	inhibition [12]	zone of inhibition at 200 µg/disc [13]	zone of inhibition at 100 µg/disc [14]	zone of inhibition at 100 µg/disc [15]	zone of inhibition at 200 µg/disc [16]
Cc1ccc(S(=O)(=O)CC(C2C(N)=NN=C2N)S(=O)(=O)c2ccc(C)cc2)cc1 (stereo unspecified)	30 mm	60.5%	22 mm	31 mm	31 mm	35 mm	25 mm	29 mm	28 mm	26 mm	28 mm	59.4%	33 mm	23 mm	27 mm	26 mm
CN1C(=N)C(C(CS(=O)(=O)c2ccccc2)S(=O)(=O)c2ccccc2)C(=N)N(C)C1=O (stereo unspecified)	13 mm	26.9%	10 mm	16 mm	16 mm	16 mm	12 mm	15 mm	16 mm	14 mm	14 mm	27.7%	20 mm	9 mm	13 mm	12 mm
Cc1ccc(C(=O)CC(C(=O)c2ccc(C)cc2)C2C(=N)ON=C2N)cc1 (stereo unspecified)	32 mm	54.3%	21 mm	31 mm	27 mm	34 mm	23 mm	25 mm	28 mm	26 mm	24 mm	58.1%	33 mm	22 mm	22 mm	24 mm
Cc1ccc(S(=O)(=O)CC(C2C(N)=NC(=S)N=C2N)S(=O)(=O)c2ccc(C)cc2)cc1 (stereo unspecified)	19 mm	39.9%	20 mm	21 mm	20 mm	21 mm	20 mm	24 mm	22 mm	20 mm	17 mm	38.7%	23 mm	19 mm	21 mm	21 mm
Cc1ccc(C(=O)CC(C(=O)c2ccc(C)cc2)C2C(N)=NC(=O)N=C2N)cc1 (stereo unspecified)	14 mm	27.2%	13 mm	15 mm	15 mm	18 mm	14 mm	15 mm	12 mm	11 mm	13 mm	28.6%	17 mm	10 mm	12 mm	12 mm
NC1=NC(=O)N=C(N)C1C(CC(=O)c1ccc(Cl)cc1)C(=O)c1ccc(Cl)cc1 (stereo unspecified)	17 mm	39.4%	10 mm	14 mm	20 mm	19 mm	12 mm	15 mm	14 mm	12 mm	16 mm	41%	18 mm	11 mm	13 mm	13 mm
